Reference: ChEMBL document CHEMBL4665738, “Identification of 4-anilino-6-aminoquinazoline derivatives as potential MERS-CoV inhibitors” (Bioorg Med Chem Lett, 2020)

Experiments:
[1] = test system: Middle East respiratory syndrome-related coronavirus; test: Antiviral activity against Middle East respiratory syndrome coronavirus MERS-CoV/KOR/KNIH/002_05_2015 infected in African green monkey Vero cells assessed as reduction in virus induced cytopathic effect after 24 hrs by immunofluorescence assay; type: functional, organism-based; details: MERS-CoV/KOR/KNIH/002_05_2015, Vero
Vero = test: Cytotoxicity against African green monkey Vero cells infected with Middle East respiratory syndrome coronavirus MERS-CoV/KOR/KNIH/002_05_2015 assessed as reduction in cell viability; type: cell-based; details: chlorocebus sabaeus
in vivo = details: rat, po, 5 mg/kg
[2] = Volume of distribution at steady state in rat at 2 mg/kg, iv; type: ADME, organism-based; details: in vivo, read-out: Vdss
How it was run: (§1)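 Rats were dosed intravenously at 2 mg/kg or orally at 5 mg/kg. Each parameter is the mean of experiments in three rats.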

[3] = Clearance in rat at 2 mg/kg, iv; type: ADME, organism-based; details: in vivo; how it was run: as §1
[4] = Cytotoxicity against African green monkey Vero cells; type: cell-based; details: chlorocebus sabaeus
How it was run: (§2)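 Cytotoxicity values are given in µM, each against a named cell line: Vero (African green monkey kidney), HFL-1 (human embryonic lung), L929 (NCTC clone 929 mouse fibroblast), NIH 3T3 (mouse embryonic fibroblast) and CHO-K1 (Chinese hamster ovary).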

[5] = AUC in rat at 5 mg/kg, po; type: ADME, organism-based; design: dose 5 mg/kg; details: in vivo
How it was run: (§3)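 Rat pharmacokinetic study with separate intravenous (2 mg/kg) and oral (5 mg/kg) dosing arms; reported parameters are means from three rats per experiment.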

[6] = Half life in rat at 5 mg/kg, po; type: ADME, organism-based; details: in vivo; how it was run: as §1
[7] = Cytotoxicity against human HFL-1 cells; type: cell-based, HFL1; how it was run: as §2
[8] = Cytotoxicity against mouse NIH/3T3 cells; type: cell-based, NIH3T3; how it was run: as §2
[9] = Cytotoxicity against mouse L929 cells; type: cell-based; how it was run: as §2
[10] = Oral bioavailability in rat at 5 mg/kg; type: ADME, organism-based; details: in vivo; how it was run: as §1
[11] = Metabolic stability in mouse microsomes assessed as parent compound remaining incubated for 30 mins; type: ADME, Microsome; details: read-out: Stabilty
How it was run: (§4)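 Mouse or human liver microsomes were incubated with the compound for 30 min. The read-out is the percentage of original compound remaining.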

[12] = Cmax in rat at 5 mg/kg, po; type: ADME, organism-based; design: route oral, dose 5 mg/kg; details: in vivo; how it was run: as §1
[13] = Cytotoxicity against CHO-K1 cells; type: cell-based, Cricetulus griseus; details: chinese hamster; how it was run: as §2
[14] = Half life in rat at 2 mg/kg, iv; type: ADME, organism-based; details: in vivo; how it was run: as §1
[15] = AUC in rat at 2 mg/kg, iv; type: ADME, organism-based; design: dose 2 mg/kg; details: in vivo; how it was run: as §3
[16] = target: Voltage-gated inwardly rectifying potassium channel KCNH2 (Homo sapiens, UniProt Q12809); test: Modulation of human ERG
Chain of Voltage-gated inwardly rectifying potassium channel KCNH2 (Q12809 whole entry): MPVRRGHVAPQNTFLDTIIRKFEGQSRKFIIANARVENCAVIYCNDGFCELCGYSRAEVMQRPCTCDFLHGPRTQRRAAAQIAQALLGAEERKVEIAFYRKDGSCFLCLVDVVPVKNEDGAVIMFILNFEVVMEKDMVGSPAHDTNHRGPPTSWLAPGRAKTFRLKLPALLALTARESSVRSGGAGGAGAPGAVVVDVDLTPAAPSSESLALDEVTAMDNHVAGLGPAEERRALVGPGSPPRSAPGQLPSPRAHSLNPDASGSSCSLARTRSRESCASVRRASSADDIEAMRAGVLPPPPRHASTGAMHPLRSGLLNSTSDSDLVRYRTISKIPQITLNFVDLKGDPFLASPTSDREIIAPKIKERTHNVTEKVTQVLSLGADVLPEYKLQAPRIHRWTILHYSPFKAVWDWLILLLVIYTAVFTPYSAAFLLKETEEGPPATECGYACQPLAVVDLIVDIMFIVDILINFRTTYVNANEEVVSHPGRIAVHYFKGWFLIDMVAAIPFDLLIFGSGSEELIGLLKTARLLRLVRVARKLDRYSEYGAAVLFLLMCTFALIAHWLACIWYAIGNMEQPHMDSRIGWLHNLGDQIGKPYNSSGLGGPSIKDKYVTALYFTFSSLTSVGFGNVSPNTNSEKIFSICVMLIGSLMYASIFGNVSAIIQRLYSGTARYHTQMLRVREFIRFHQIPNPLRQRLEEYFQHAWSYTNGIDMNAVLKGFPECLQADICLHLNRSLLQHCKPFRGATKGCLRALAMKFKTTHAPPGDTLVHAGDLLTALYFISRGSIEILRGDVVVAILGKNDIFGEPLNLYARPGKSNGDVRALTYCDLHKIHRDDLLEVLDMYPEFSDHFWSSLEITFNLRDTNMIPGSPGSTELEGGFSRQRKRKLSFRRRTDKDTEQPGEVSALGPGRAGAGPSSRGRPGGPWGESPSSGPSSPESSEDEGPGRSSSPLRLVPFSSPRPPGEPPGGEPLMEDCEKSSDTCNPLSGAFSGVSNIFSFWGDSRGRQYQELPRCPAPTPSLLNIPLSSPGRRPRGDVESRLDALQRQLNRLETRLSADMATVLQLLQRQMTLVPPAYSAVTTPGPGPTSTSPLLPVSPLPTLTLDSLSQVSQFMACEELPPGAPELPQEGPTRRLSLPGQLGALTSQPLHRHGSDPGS

[17] = Metabolic stability in human microsomes assessed as parent compound remaining incubated for 30 mins; type: ADME, Microsome; details: read-out: Stabilty; how it was run: as §4

Row | Structure (SMILES) | IC50 [1] | CC50 (Vero) | further results
1 | COc1cccc(CNc2ccc3ncnc(Nc4ccc(F)cc4)c3c2)c1 | 22.7 µM | > 25 µM | 
2 | COc1ccccc1CNc1ccc2ncnc(Nc3ccc(F)c(Cl)c3)c2c1 | 3.8 µM | > 25 µM | 
3 | CC(=O)Nc1ccc2ncnc(Nc3ccc(F)c(Cl)c3)c2c1 | > 25 µM |  | 
4 | Oc1ccccc1CNc1ccc2ncnc(Nc3ccc(F)c(Cl)c3)c2c1 | 3.6 µM |  | 
5 | Fc1ccc(CNc2ccc3ncnc(Nc4ccc(F)c(Cl)c4)c3c2)cc1F | 4.6 µM | 23 µM | 
6 | O=[N+]([O-])c1ccccc1CNc1ccc2ncnc(Nc3ccc(F)c(Cl)c3)c2c1 | 3.3 µM | > 25 µM | 
7 | COc1cccc(CNc2ccc3ncnc(Nc4cccc(Cl)c4)c3c2)c1 | > 25 µM | 23 µM | 
8 | COc1cccc(CNc2ccc3ncnc(Nc4ccc(C#N)cc4)c3c2)c1 | > 25 µM | > 25 µM | 
9 | N#Cc1cccc(CNc2ccc3ncnc(Nc4ccc(C(F)(F)F)cc4)c3c2)c1 | 3.6 µM | > 25 µM | 
10 | Fc1ccc(Nc2ncnc3ccc(NC4CCCCC4)cc23)cc1Cl | 15 µM | > 25 µM | 
11 | N#Cc1cccc(/C=C/C(=O)Nc2ccc3ncnc(Nc4ccc(F)c(Cl)c4)c3c2)c1 | > 25 µM |  | 
12 | N#Cc1cccc(CNc2cc3c(Nc4ccc(F)c(Cl)c4)ncnc3cc2O)c1 | > 25 µM | > 25 µM | 
13 | CCCCN(CCCC)c1ccc2ncnc(Nc3ccc(F)c(Cl)c3)c2c1 | > 25 µM |  | 
14 | COc1cccc(CNc2ccc3ncnc(Nc4cccc(C(C)=O)c4)c3c2)c1 | > 25 µM |  | 
15 | N#Cc1ccc(CNc2ccc3ncnc(Nc4ccc(F)c(Cl)c4)c3c2)cc1 | 4.8 µM | > 25 µM | 
16 | O=[N+]([O-])c1ccc(CNc2ccc3ncnc(Nc4ccc(C(F)(F)F)cc4)c3c2)cc1 | 3.3 µM | > 25 µM | 

Row | Structure (SMILES) | IC50 [1] | CC50 (Vero) | further results
17 | N#Cc1ccccc1CNc1ccc2ncnc(Nc3ccc(C(F)(F)F)cc3)c2c1 | > 25 µM | > 25 µM | 
18 | N#Cc1cccc(C(=O)Nc2ccc3ncnc(Nc4ccc(F)c(Cl)c4)c3c2)c1 | > 25 µM |  | 
19 | O=[N+]([O-])c1cccc(CNc2ccc3ncnc(Nc4ccc(F)c(Cl)c4)c3c2)c1 | 6.1 µM | > 25 µM | 
20 | Fc1ccc(Nc2ncnc3ccc(NCc4cccc(C(F)(F)F)c4)cc23)cc1Cl | 2.3 µM | 9.2 µM | 
21 | COc1cccc(CNc2ccc3ncnc(Nc4ccc(C(F)(F)F)cc4)c3c2)c1 | 1.8 µM | > 25 µM | 
22 | COc1cccc(CNc2ccc3ncnc(Nc4ccc(Br)cc4)c3c2)c1 | 7.4 µM | > 25 µM | 
23 | Fc1ccc(CNc2ccc3ncnc(Nc4ccc(F)c(Cl)c4)c3c2)cc1 | 4.6 µM | 14.4 µM | 
24 | O=[N+]([O-])c1ccc(CNc2ccc3ncnc(Nc4ccc(F)c(Cl)c4)c3c2)cc1 | 2.7 µM | > 25 µM | 
25 | NC(=O)c1cccc(CNc2ccc3ncnc(Nc4ccc(F)c(Cl)c4)c3c2)c1 | > 25 µM |  | 
26 | N#Cc1ccccc1CNc1ccc2ncnc(Nc3ccc(F)c(Cl)c3)c2c1 | > 25 µM | > 25 µM | 
27 | N#Cc1ccc(CNc2ccc3ncnc(Nc4ccc(C(F)(F)F)cc4)c3c2)cc1 | 4.1 µM | > 25 µM | 
28 | O=[N+]([O-])c1cccc(CNc2ccc3ncnc(Nc4ccc(C(F)(F)F)cc4)c3c2)c1 | 3.7 µM | > 25 µM | 
29 | COc1cccc(CNc2ccc3ncnc(Nc4ccc(F)c(Cl)c4)c3c2)c1 | 5.6 µM | > 25 µM | 
30 | N#Cc1cccc(CNc2ccc3ncnc(Nc4ccc(F)c(Cl)c4)c3c2)c1 | 0.157 µM |  | Tmax (in vivo): 2 h; Vd [2]: 6.3 L/kg; clearance [3]: 28.8 mL/min/kg; CC50 [4]: > 100 µM; AUC [5]: 570 ng·h/mL; half-life [6]: 5.5 h; CC50 [7]: > 100 µM; CC50 [8]: > 100 µM; CC50 [9]: > 100 µM; bioavailability [10]: 21%; remaining at 0.5 h [11]: 60.7%; Cmax [12]: 0.2 µg/h; CC50 [13]: > 100 µM; half-life [14]: 5.9 h; AUC [15]: 1110 ng·h/mL; Activity [16]: > 50 µM; remaining at 0.5 h [17]: 56.4%
31 | COc1cc2ncnc(Nc3ccc(F)c(Cl)c3)c2cc1NCc1cccc(C#N)c1 | 5.8 µM | 13.2 µM | 
